Screens deposited in PubChem by several laboratories.
PostGolgi yeast: growth inhibition of a yeast mutant, post-Golgi transport screen; post-Golgi transport phenotypic cell assay; inhibition, % at 10 µM; hit rate 0.9% among 98,000; AID 739;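 note: yeast cells grown in 1536-well plates; yeast grown about 18 h at 30C before absorbance read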
EphB4 antag: blocks human EphB4 binding to ephrin-B2 | EphB4 LBD / TNYL-RAW-Alexa532 peptide, fluorescence polarization | AID 720 | P54760 | inhibition, % at 7 µM | hit rate 0.15% among 97,000;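 active = inhibition above the screen-wide mean inhibition plus 3 SD, cut at about 15% in these data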;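 note: 0% = DMSO wells and 100% = excess unlabeled TNYL-RAW peptide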
Target sequence (P54760 whole entry, looked up, the tested form may be a part): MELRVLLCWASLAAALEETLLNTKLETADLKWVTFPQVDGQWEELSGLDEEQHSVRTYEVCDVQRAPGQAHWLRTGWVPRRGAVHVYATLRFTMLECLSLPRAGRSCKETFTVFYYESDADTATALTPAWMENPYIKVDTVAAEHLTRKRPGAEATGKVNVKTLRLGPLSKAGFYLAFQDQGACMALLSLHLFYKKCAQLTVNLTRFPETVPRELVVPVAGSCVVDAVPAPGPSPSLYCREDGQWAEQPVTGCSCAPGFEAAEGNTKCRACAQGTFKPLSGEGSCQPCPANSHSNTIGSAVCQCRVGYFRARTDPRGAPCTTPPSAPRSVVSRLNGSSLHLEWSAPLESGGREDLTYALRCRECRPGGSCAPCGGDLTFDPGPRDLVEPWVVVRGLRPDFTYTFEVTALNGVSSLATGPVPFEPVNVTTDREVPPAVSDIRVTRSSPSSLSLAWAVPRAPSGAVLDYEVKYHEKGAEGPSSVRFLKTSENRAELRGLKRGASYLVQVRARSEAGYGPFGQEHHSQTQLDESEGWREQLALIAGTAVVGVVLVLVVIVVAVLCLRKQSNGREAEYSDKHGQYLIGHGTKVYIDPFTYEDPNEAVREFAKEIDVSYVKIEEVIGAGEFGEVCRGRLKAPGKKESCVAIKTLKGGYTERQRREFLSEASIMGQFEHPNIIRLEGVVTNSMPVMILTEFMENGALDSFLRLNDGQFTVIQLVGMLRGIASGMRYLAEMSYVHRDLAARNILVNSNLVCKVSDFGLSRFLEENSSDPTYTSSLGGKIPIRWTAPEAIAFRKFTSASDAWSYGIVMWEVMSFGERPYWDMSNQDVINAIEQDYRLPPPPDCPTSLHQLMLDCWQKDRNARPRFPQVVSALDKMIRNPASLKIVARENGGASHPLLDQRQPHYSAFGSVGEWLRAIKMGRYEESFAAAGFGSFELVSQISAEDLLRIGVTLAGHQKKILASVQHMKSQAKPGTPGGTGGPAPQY
E coli WT exp: blocks growth of wild type E. coli BW25113. OD600 absorbance. growth inhibition, % at 100 µM. hit rate 0.15% among 98,000. AID 710;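 active = growth inhibition above about 50% at one test dose, limit read from the data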;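 note: growth measured after 20 h incubation at 37 °C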
Ecoli tolC: blocks growth of E. coli BW25113 tolC mutant | growth inhibition, % at 10 µM (by protocol) | OD615 | hit rate 2.2% among 65,000;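 active = growth inhibition at or above a cutoff equal to the mean over every tested compound plus 3 SD, cut at about 60% in these data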;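 note: growth measured after 20 h incubation at 37 °C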
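Test system – E. coli BW25113 ΔtolC::kan, tolC deletion mutant strain · Detection – OD at 615 nm · Buffer or medium – LB with kanamycin 50 µg/mL · Times – 20 h compound exposure of bacteria at 37 °C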
PostGolgi ctrl: yeast control strain growth, post-Golgi counter-screen. efflux-deficient yeast background strain, growth absorbance A615, 16 h. inhibition, % at 10 µM. hit rate 5% among 98,000. AID 738
Active calls of the source: *; / = no result shown. The list is not random: actives were taken first. Their share in the collection is about 6%. Cut-off read from the data, not from the text of the source, unless noted: active = inhibition above about 30%; inactive = the rest.

SMILES | PostGolgi yeast | EphB4 antag | E coli WT exp | Ecoli tolC | PostGolgi ctrl
O=[N+]([O-])c1cccnc1N1CCC(c2cc(-c3ccc(Cl)cc3)n[nH]2)CC1 | 3 | 3 | -7 | / | 69*
COc1ccc(C2NC(=S)NC3=C2CCc2cc(OC)ccc23)cc1 (centres undefined) | -18 | 0 | -2 | / | 24
Cc1ccc(OCC(O)CN2CCN(c3ccccc3)CC2)cc1 (centres undefined) | 0 | 4 | 1 | 1 | 21
O=C(NCCCc1ccccc1)C1CCN(c2nnc(-n3cccc3)s2)CC1 | -3 | -3 | -6 | 8 | 39*
CCOC(=O)CC(=O)CSc1nnc2c(n1)[nH]c1ccccc12 | -5 | 5 | -3 | -6 | 45*
Fc1ccc(C(c2ccc(F)cc2)N2CCN(C/C=C/c3ccccc3)CC2)cc1 | / | / | / | 76* | /
Cc1noc(C)c1S(=O)(=O)N(C)CC(=O)Nc1ccc(F)cc1 | -1 | 7 | -1 | / | 2
CC(C)C(=O)Nc1ccnc(-c2cccnc2)n1 | -2 | -3 | 18 | / | 4
COc1ccc(OC)c(S(=O)(=O)Nc2cc(OC)c(Cl)cc2OC)c1 | 4 | 1 | 6 | 22 | 20
CSc1nc2ccccc2n1CC(=O)Nc1c(C)cccc1C | / | -9 | / | / | /
COc1ccc(Cl)cc1N(C)C(=O)CCc1nc(-c2ccc(C)cc2)no1 | -3 | 2 | -24 | 90* | 33*
Cc1cc(C)c(C#N)c(SCSCc2ccccc2)n1 | 0 | 8 | -3 | / | 2
Cc1c(Cl)c([N+](=O)[O-])nn1Cc1ccc(C(=O)N/N=C\c2cccc(Br)c2)o1 | 67* | 4 | -8 | / | 18
Cc1nc2ccc(S(=O)(=O)NCC(=O)N3CCN(c4ccccc4)CC3)cc2s1 | 7 | 8 | 0 | 5 | 3
O=C(COC(=O)C1CC1)NCc1ccccc1Cl | 0 | 4 | 2 | / | 11
CC(C)(C)C(=O)NC1CCN(S(=O)(=O)c2ccc(C(F)(F)F)cc2)CC1 | 5 | -3 | 1 | / | 20
CCOC(=O)c1sc(NC(=O)c2c(C)nn(Cc3ccccc3)c2C)cc1C | 2 | -11 | -12 | 71* | 5
CCC(NC(=O)c1cccc(Cn2nc(C)c([N+](=O)[O-])c2C)c1)c1ccc(C(C)C)cc1 (centres undefined) | -3 | 3 | -10 | / | -5
Cn1c(=O)c2c(-c3ccccc3)n(CCCN3CCOCC3)cc2n(C)c1=O | 1 | 5 | -3 | -6 | 9
N#Cc1c(C(F)(F)F)cc(-c2ccccc2)nc1SCc1nc(N)nc(N2CCOCC2)n1 | -2 | / | -1 | 0 | 45*
CCC1CCCCN1S(=O)(=O)c1ccc2c(c1)CCN2C(=O)C1CCC1 (centres undefined) | 1 | -4 | -6 | 84* | 68*
COc1ccc(CN2C(=O)NC3(CCCCCC3)C2=O)cc1F | / | / | / | -5 | /
CCn1c(CNc2cccc(Cl)c2)nnc1SCC(=O)OC1CCCCC1 | 12 | 4 | -10 | 60* | 23
CCN(CC)c1ccc2c(Cl)cc(=O)oc2c1 | -5 | -2 | 11 | / | 30*
CC1CCC2(CC1)C(Nc1cccc(Cl)c1)=NC(=S)N2CC#N (centres undefined) | / | 2 | / | / | /
SMILES | PostGolgi yeast | EphB4 antag | E coli WT exp | Ecoli tolC | PostGolgi ctrl
Cc1ccc(C(=O)NCc2ccco2)cc1S(=O)(=O)Nc1cccc(Cl)c1 | -6 | -3 | 14 | / | 17
Fc1ccc(Nc2ncnc3sc4c(c23)CCC4)cc1 | -5 | 0 | 5 | / | 40*
Cc1cccc(NC(=O)CSc2nnc(-c3ccc(S(=O)(=O)N4CCCC4)cc3)o2)c1 | -6 | 17* | 3 | -6 | 2
CCc1nnc(NC(=O)CSc2nnc(C)n2Cc2ccccc2)s1 | / | 6 | / | / | /
CC1Cc2ccccc2N1C(=O)Cn1cc([N+](=O)[O-])cn1 (centres undefined) | -6 | -3 | 1 | / | 0
CCN(c1ccccc1)c1ncnc2c1cnn2-c1ccccc1 | -5 | 3 | -2 | 100* | 25
O=C(c1ccc2c(c1)OCO2)N(Cc1ccco1)C1(C(=O)NC2CCCCC2)CCCCC1 | 5 | -4 | -12 | / | 13
C=CCn1c(C)nc2c(c1=O)c1nc3ccccc3nc1n2-c1ccc(C)cc1 | / | / | / | -4 | /
O=C(N/N=C\c1cc(Br)cs1)C1COc2ccccc2O1 (centres undefined) | 7 | 4 | -13 | / | 37*
CC(C)Cc1nc(NCCN2CCOCC2)c(C#N)c2c1COC(C)(C)C2 | 51* | -1 | 13 | 13 | 100*
COc1ccc(CNc2nc3ccccc3n2Cc2ccccc2)cc1OC | 1 | 0 | -4 | / | 7
O=C(CN1CCN(c2ccccn2)CC1)N(c1ccccc1)c1ccc2ccccc2c1 | -9 | / | -11 | 21 | 66*
CC(C)C(=O)Nc1ncc2c(n1)CC(c1cccs1)CC2=O (centres undefined) | / | 4 | / | / | /
CCOc1cc(CNC(C)C)c(Cl)cc1OCC(=O)NCCc1ccccc1 | 0 | 0 | -4 | / | 1
Cc1cccc(NC(=O)NCCc2c[nH]c3ccccc23)c1 | -17 | -5 | 17 | / | 12
CC(C)(CO)NCc1ccccc1OCC(=O)Nc1ccccc1 | -7 | -2 | -7 | -12 | 32*
CCC(c1nnnn1Cc1ccco1)N(CCc1ccccc1)Cc1cc2cc(C)ccc2[nH]c1=O (centres undefined) | / | / | / | 51 | /
CCOC(=O)CSc1cc(=O)n(C)c2cc(Cl)ccc12 | 4 | 5 | -1 | -9 | -1
COc1cccc(/C=N/NC(=O)c2cc(C34CC5CC(CC(C5)C3)C4)[nH]n2)c1 | -3 | 3 | -7 | / | 66*
O=C(CN(C(=O)CCC(=O)Nc1nccs1)c1ccc(F)c(Cl)c1)NCc1ccco1 | 2 | / | -6 | -20 | 2
CCn1c(SC)nnc1-c1sc2cc(Cl)ccc2c1Cl | -3 | 1 | -7 | 77* | 70*
O=C(c1ccco1)N1CCN=C1SCc1cccnc1 | 30* | 6 | -3 | -19 | -2
O=C(CNCCC1=CCCCC1)Nc1ccc(N2CCCCCC2)cc1 | -1 | -7 | 40 | / | 100*
CCNc1ccc2c(Cl)cc(=O)oc2c1 | -2 | -7 | 7 | -6 | 2
CCc1ccccc1NS(=O)(=O)c1ccc2[nH]cc(C(=O)NCc3ccco3)c(=O)c2c1 | -11 | 2 | 1 | 100* | 4
SMILES | PostGolgi yeast | EphB4 antag | E coli WT exp | Ecoli tolC | PostGolgi ctrl
NC(=S)N/N=C/c1ccc(-c2cc(Cl)ccc2Cl)o1 | 19 | -7 | 0 | / | 93*
COc1ccc(O)c(-c2cn[nH]c2-c2cccs2)c1 | -3 | 9 | -6 | 15 | 8
O=C(CC1CCCCC1)Nc1ncn[nH]1 | -2 | -7 | 15 | / | -7
COc1ccc(NCc2n[nH]c(=O)c3ccccc23)cc1 | -4 | -1 | 3 | / | 32*
CCCCCCSC1=C(C#N)C(c2ccccc2)CC(=O)N1 (centres undefined) | 36* | -1 | -6 | 2 | 57*
COc1cc(OC)cc(C(=O)n2cnnc2N)c1 | 12 | -4 | 3 | / | 6
O=C(CCCSc1nnnn1-c1ccccc1)c1ccc(F)cc1 | 15 | 0 | -12 | / | 5
COc1cc(OC)c(NC2c3ccccc3C(=O)N2c2cc(C)ccn2)cc1Cl (centres undefined) | 5 | / | -8 | 22 | 33*
